According to ChEMBL document CHEMBL5316316, “Designing Synthetic, Sulfated Glycosaminoglycan Mimetics That Are Orally Bioavailable and Exhibiting In Vivo Anticancer Activity” (J Med Chem, 2023):
Calls of active or inactive are those of the source. The rule behind the calls is not given here.

How the values were obtained:
[1] = test system: HT-29; experiment: Antitumor activity against human HT-29 cells xenografted in NCR nude mouse assessed as increase in number of spheroids at 25 mg/kg, ip administered for 3 weeks in presence of oxaliplatin; assay type: functional, organism-based
Method in brief: (§1)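 HT-29 cells (1×10^6 bulk, or 1×10^5 FACS-sorted CD133+/CXCR4+) injected subcutaneously into NCr nude mice. Once tumors were palpable (>50 mm3), 5-fluorouracil 25 mg/kg plus oxaliplatin 2 mg/kg given IP weekly for 3 weeks, then mice randomized for further treatment. Tumor volume by Vernier caliper three times weekly. Ex vivo xenograft cells were digested with collagenase IV and assessed for 1°–4° spheroids (50–150 μm) and for Dual Hi/LGR5+ cells by flow cytometry.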

[2] = test system: HT-29; experiment: Antitumor activity against human HT-29 cells xenografted in NCR nude mouse assessed as increase in proportion of CSC at 25 mg/kg, ip administered for 3 weeks in presence of oxaliplatin by flow cytometry analysis (reference value: 11.37 %); assay type: functional; method in brief: as §1
[3] = test system: HT-29; experiment: Antitumor activity against human HT-29 cells xenografted in NCR nude mouse assessed as spheroid formation at 25 mg/kg, ip administered for 3 weeks in presence of oxaliplatin; assay type: functional, organism-based; method in brief: as §1
[4] = test system: HT-29; experiment: Antitumor activity against human HT-29 cells xenografted in NCR nude mouse assessed as reduction in tumor volume at 25 mg/kg, ip administered for 3 weeks in presence of oxaliplatin by vernier caliper method; assay type: functional, organism-based; method in brief: as §1
[5] = Cytotoxicity against human HT-29 cells assessed as inhibition of spheroid growth; settings: HT-29 cell spheroids
[6] = test system: HT-29; experiment: Cytotoxicity against human HT-29 cells assessed as reduction in cell viability incubated for 60 to 72 hrs by MTT assay; assay type: toxicity, cell-based; settings: time 60-72 hrs
Method in brief: (§2)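 HT-29 monolayer cells were seeded at about 2.5 × 10^3 per well in DMEM:F12 with 10% FBS and incubated overnight at 37 °C, 5% CO2. Compound was added for 60–72 h. MTT (5 mg/mL in PBS) was added for 2–3 h, crystals were dissolved in DMSO and absorbance read at 590 nm. Results are percent of vehicle control, at least three replicates.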

[7] = test system: HT-29; experiment: Antitumor activity against human HT-29 cells xenografted in NCR nude mouse assessed as reduction in tumor growth at 100 mg/kg, po administered 5 times a week for 3 weeks relative to control; assay type: functional; design: scale not given: the % may be the effect or the level left
Method in brief: (§3)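 Dual Hi (CD133+/CXCR4+) HT-29 cells, FACS-sorted, injected subcutaneously at 1 × 10^5 into NCr nude mice. Mice were then randomized to vehicle or 100 mg/kg oral gavage 5 times/week for 3 weeks. Tumor volume was measured by caliper three times weekly.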

[8] = test system: Plasma; experiment: Anticoagulant activity in pooled human plasma assessed as prolongation of activated partial thromboplastin time incubated for 4 mins by coagulometer analysis; assay type: functional, cell-free
Method in brief: (§4)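 Pooled normal citrated human plasma (90 μL) mixed with 10 μL compound and 100 μL prewarmed ellagic acid APTT reagent, incubated 4 min at 37 °C, then recalcified with 100 μL prewarmed 25 mM CaCl2. Clot time read on a fibrometer (one-stage recalcification). Water blank gave the baseline. Concentration doubling APTT came from a quadratic trend-line fit.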

[9] = Toxicity in NCR nude mouse xenografted with human HT-29 cells assessed as change in body weight at 50 mg/kg, ip in presence 5-fluorouracil and oxaliplatin; assay type: organism-based; settings: in vivo
[10] = Ex-vivo growth inhibition of mouse intestinal organoids measured for 5 to 7 days in presence of 5-fluorouracil and oxaliplatin by phase contrast microscopic analysis; assay type: toxicity, Intestine; settings: time 5-7 day
Method in brief: (§5)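 Intestinal pieces (2–4 cm) were taken from treated xenograft mice and chelated and dissociated into crypts. About 200–500 crypts were embedded in Matrigel under mouse IntestiCult medium at 37 °C, 5% CO2. Organoids were counted by phase contrast after 5–7 days.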

[11] = Toxicity in NCR nude mouse xenografted with human HT-29 cells assessed as change in body weight at 100 mg/kg, po; assay type: organism-based; settings: in vivo
[12] = Ex-vivo growth inhibition of mouse intestinal organoids measured for 5 to 7 days by phase contrast microscopic analysis; assay type: toxicity, Intestine; settings: time 5-7 day; method in brief: as §5
[13] = test system: HT-29; experiment: Antitumor activity against human CD133/CXCR4-induced HT-29 cells xenografted in NCR nude mouse assessed as spheroid formation at 100 mg/kg, po administered 5 times a week for 3 weeks by phase contrast microscopic analysis; assay type: functional, organism-based
Method in brief: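 Xenografts (Dual Hi HT-29, FUOX-pretreated, 100 mg/kg oral 5×/week for 3 weeks) were digested with collagenase IV and filtered at 70 μm. Cells were plated serially as 1°–3° spheroids on low-adhesion plates in stem cell medium with EGF and FGF. Spheroids of 50–150 μm were counted by phase contrast. At least three replicates.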

[14] = test system: HT-29; experiment: Antitumor activity against human HT-29 cells xenografted in NCR nude mouse assessed as spheroid formation at 50 mg/kg, ip; assay type: functional, organism-based
Method in brief: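 Bulk HT-29 xenografts in NCr nude mice were FUOX-pretreated, then given 50 mg/kg IP three times/week (8 doses), alone or with FUOX. Collagenase-digested tumor cells were serially cultured as 1°–4° spheroids in stem cell medium with EGF/FGF. Spheroids of 50–150 μm were counted by phase contrast, in at least three replicates.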

[15] = test system: Plasma; experiment: Anticoagulant activity in human plasma assessed as prolongation of activated partial thromboplastin time by measuring concentration required to double APTT incubated for 4 mins by coagulometer analysis; assay type: functional, cell-free; method in brief: as §4
[16] = Ex-vivo growth inhibition of mouse intestinal organoids at 100 mg/kg, po measured for 5 to 7 days by phase contrast microscopic analysis; settings: in vivo
[17] = Toxicity in NCR nude mouse xenografted with human HT-29 cells assessed as bleeding at 100 mg/kg, po; assay type: organism-based; settings: in vivo
[18] = test system: HT-29; experiment: Antitumor activity against human HT-29 cells xenografted in NCR nude mouse assessed as reduction in BMI-1 expression level at 50 mg/kg, ip in presence of 5-fluorouracil and oxaliplatin of by Western blot analysis; assay type: functional, organism-based
Method in brief: (§6)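 Bulk HT-29 cells (1 × 10^6) were grown as subcutaneous xenografts in NCr nude mice and given FUOX (25 mg/kg FU + 2 mg/kg OX IP weekly for 3 weeks). Mice were then randomized (n = 4/arm) to 50 mg/kg IP three times/week (8 doses), alone or with FUOX. Tumor lysates (n = 2/group) were Western blotted for DCAMLK1 and BMI-1.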

[19] = test system: HT-29; experiment: Antitumor activity against human HT-29 cells xenografted in NCR nude mouse assessed as reduction in DCAMKL1 expression level at 50 mg/kg, ip in presence of 5-fluorouracil and oxaliplatin of by Western blot analysis; assay type: functional, organism-based; method in brief: as §6
[20] = test system: HT-29; experiment: Cytotoxicity against human HT-29 cells assessed as reduction in cell viability at 100 uM incubated for 60 to 72 hrs by MTT assay; assay type: toxicity, cell-based; settings: ht-29, 100 µM, time 60-72 hrs; method in brief: as §2
[21] = test system: HT-29; experiment: Antitumor activity against human HT-29 cells xenografted in NCR nude mouse assessed as decrease in proportion of CSC at 100 mg/kg, po administered 5 times a week for 3 weeks by flow cytometry analysis
[22] = test system: HT-29; experiment: Antitumor activity against CD133/CXCR4-induced human HT-29 cells xenografted in NCR nude mouse assessed as reduction in tumor growth at 100 mg/kg, po administered 5 times a week for 3 weeks; assay type: functional, organism-based; method in brief: as §3

O=c1[nH]cc(F)c(=O)[nH]1 [FLUOROURACIL]
Activity [1]: Active
Activity [2]: 26.4%
Activity [3]: Active
Activity [4]: Active

O=c1c(OS(=O)(=O)[O-])c(-c2ccc(OS(=O)(=O)[O-])cc2OS(=O)(=O)[O-])oc2cc(OS(=O)(=O)[O-])cc(OCC3CCC(COc4cc(OS(=O)(=O)[O-])cc5oc(-c6ccc(OS(=O)(=O)[O-])cc6OS(=O)(=O)[O-])c(OS(=O)(=O)[O-])c(=O)c45)CC3)c12.[Na+].[Na+].[Na+].[Na+].[Na+].[Na+].[Na+].[Na+] (stereo not given)
IC50 [5]: 17.9 µM
Activity [6]: Non-Toxic

CC(C)CCC[C@@H](C)[C@H]1CC[C@H]2[C@@H]3CC=C4C[C@@H](OCCOc5cc(-c6oc7cc(OS(=O)(=O)[O-])cc(OCCCOc8cc(OS(=O)(=O)[O-])cc9oc(-c%10ccc(OS(=O)(=O)[O-])c(OS(=O)(=O)[O-])c%10)c(OS(=O)(=O)[O-])c(=O)c89)c7c(=O)c6OS(=O)(=O)[O-])ccc5OS(=O)(=O)[O-])CC[C@]4(C)[C@H]3CC[C@]12C.[Na+].[Na+].[Na+].[Na+].[Na+].[Na+].[Na+]
IC50 [5]: 5.5 µM
Activity [7]: ~70%
Activity [8]: Dose-Dependent Effect
Activity [9]: Non-Toxic
Activity [10]: Non-Toxic
Activity [11]: Non-Toxic
Activity [12]: Non-Toxic
Activity [13]: Active
Activity [14]: Active
Activity [15]: Active
Activity [16]: Non-Toxic
Activity [17]: Non-Toxic
Activity [18]: Active
Activity [19]: Active
Activity [20]: Toxic
Activity [21]: Active
Activity [22]: Active

O=c1cc(-c2ccc(OS(=O)(=O)[O-])cc2)oc2cc(OS(=O)(=O)[O-])cc(OCC3CCC(COc4cc(OS(=O)(=O)[O-])cc5oc(-c6ccc(OS(=O)(=O)[O-])cc6)cc(=O)c45)CC3)c12.[Na+].[Na+].[Na+].[Na+] (stereo not given)
IC50 [5]: 46 µM
Activity [6]: Non-Toxic
